Data as given in ChEMBL document CHEMBL3868603, “Synthesis and evaluation of naphthyl bearing 1,2,3-triazole analogs as antiplasmodial agents, cytotoxicity and docking studies” (Bioorg Med Chem, 2017).

Key:
[1] = test system: Plasmodium falciparum; assay: Antiplasmodial activity against pyrimethamine-sensitive Plasmodium falciparum 3D7 infected in human erythrocytes incubated for 50 hrs by SYBR green 1 dye based fluorescence assay; type: functional, cell-based; conditions: 3D7, 50 h
Summary of the method: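 Parasites cultured in RPMI 1640 with 10% human serum, erythrocytes at 2% haematocrit, 37°C, 5% O2/5% CO2/90% N2; sorbitol-synchronized rings. DMSO stocks serially 2-fold diluted; 1% ring-infected erythrocytes at 4% haematocrit, 50 h. SYBR Green 1 lysis buffer, fluorescence Ex 485/Em 530; chloroquine (500 nM) background subtracted, normalized to DMSO (0.05%), nonlinear regression IC50; two independent experiments in duplicate.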

[2] = Cytotoxicity against HEK293 cells assessed as decrease in cell viability at 100 uM after 48 hrs by MTT assay; type: toxicity, cell-based; conditions: human, hek293, 48 h
Summary of the method: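 HEK-293 in MEM with 10% FBS, seeded 10,000 cells/well, 24 h at 37°C, 5% CO2; treated 1–100 µM in triplicate with DMSO control and doxorubicin reference, 48 h. MTT added 1 h, dried, DMSO dissolved, absorbance 562 nm; IC50 as 50% absorbance reduction versus control, mean ± SD of three independent experiments.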

[3] = test system: Plasmodium falciparum; assay: Inhibition of trophozoite stage of Plasmodium falciparum DHFR assessed as reduction in NADPH depletion at 50 uM incubated for 30 mins followed by NADPH addition measured for 30 mins at 15 secs interval by UV/Vis spectrophotometric analysis
Summary of the method: (§1)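 Soluble extract from saponin-isolated trophozoites (culture at 15-16% parasitaemia), freeze-thaw, sonication, centrifugation; protein by Bradford. 500 µg extract in 1 ml assay buffer with inhibitor or 0.05% DMSO, 30 min room temperature, spun to remove precipitate; 60 µM NADPH and 50 µM DHA added, A340 decrease read every 15 s for 30 min; slope by linear regression as percent of control, representative experiment.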

[4] = test system: Plasmodium falciparum; assay: Antiplasmodial activity against pyrimethamine-resistant Plasmodium falciparum Dd2 infected in human erythrocytes incubated for 50 hrs by SYBR green 1 dye based fluorescence assay; type: functional, cell-based; conditions: Dd2, 50 h
Summary of the method: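 Ring-stage sorbitol-synchronised parasites in RPMI 1640 with 10% human serum, 1% ring parasitaemia, 2% final haematocrit; compounds from DMSO stocks in 2-fold serial dilution; 37°C, 5% O2/5% CO2/90% N2, 50 h; lysis buffer with SYBR Green 1, fluorescence Ex 485/Em 530; chloroquine (500 nM) background subtracted, normalised to DMSO (0.05%) wells; nonlinear regression IC50; two independent experiments in duplicate.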

[5] = test system: Plasmodium falciparum; assay: Inhibition of trophozoite stage of Plasmodium falciparum DHFR assessed as reduction in NADPH depletion at 25 uM incubated for 30 mins followed by NADPH addition measured for 30 mins at 15 secs interval by UV/Vis spectrophotometric analysis; summary of the method: as §1
[6] = test system: Plasmodium falciparum; assay: Potency index, ratio of pyrimethamine IC50 to compound IC50 for pyrimethamine-resistant Plasmodium falciparum Dd2 infected in human erythrocytes; type: functional

SMILES	IC50 [1]	Activity [2]	inhibition [3]	IC50 [4]	inhibition [5]	Ratio IC50 [6]
c1ccc2cc(OCc3cn(CCN4CCOCC4)nn3)ccc2c1	80 µM	Non-Toxic				
CCc1nc(N)nc(N)c1-c1ccc(Cl)cc1 [PYRIMETHAMINE]	0.047 µM		25%	34 µM		
O=[N+]([O-])c1ccc(Cn2cc(COc3ccc4ccccc4c3)nn2)cc1	39.6 µM	Non-Toxic		41.6 µM		
CCCn1cc(COc2ccc3cc(Br)ccc3c2)nn1	22.1 µM	Non-Toxic		36.9 µM		
CCn1cc(COc2ccc3cc(Br)ccc3c2)nn1	23.6 µM	Non-Toxic		34.2 µM		
CC(C)Cn1cc(COc2ccc3cc(Br)ccc3c2)nn1	19.6 µM	Non-Toxic		31 µM	41%	3
CCCCCn1cc(COc2ccc3ccccc3c2)nn1	46.5 µM	Non-Toxic				
CC(C)n1cc(COc2ccc3cc(Br)ccc3c2)nn1	21 µM	Non-Toxic		24 µM		3
O=[N+]([O-])c1ccc(Cn2cc(COc3ccc4cc(Br)ccc4c3)nn2)cc1	14.7 µM	Non-Toxic		13.6 µM		3
CC(C)Cn1cc(COc2ccc3ccccc3c2)nn1	61.5 µM	Non-Toxic				
O=C(O)CC[C@H](NC(=O)c1ccc(-n2cc(COc3ccc4cc(Br)ccc4c3)nn2)cc1)C(=O)O	41.5 µM	Non-Toxic				

Further lines, with some results ahead:

IC50 [1]	SMILES	Activity [2]	inhibition [3]	IC50 [4]	inhibition [5]	Ratio IC50 [6]
26.2 µM	CCCCCn1cc(COc2ccc3cc(Br)ccc3c2)nn1	Non-Toxic				
39 µM	c1ccc2cc(OCc3cn(C4CCCC4)nn3)ccc2c1	Non-Toxic				
43.5 µM	CC(C)n1cc(COc2ccc3ccccc3c2)nn1	Non-Toxic				
97.5 µM	CCn1cc(COc2ccc3ccccc3c2)nn1	Non-Toxic				
48.6 µM	C=CCn1cc(COc2ccc3ccccc3c2)nn1	Non-Toxic				
54.5 µM	CCCn1cc(COc2ccc3ccccc3c2)nn1	Non-Toxic				
21.2 µM	C=CCn1cc(COc2ccc3cc(Br)ccc3c2)nn1	Non-Toxic			13%	
27.3 µM	Brc1ccc2cc(OCc3cn(C4CCCC4)nn3)ccc2c1	Non-Toxic				
